Test results from ChEMBL document CHEMBL2407011, “Novel 2-(2,4-dioxo-1,3-thiazolidin-5-yl)acetamides as antioxidant and/or anti-inflammatory compounds” (Eur J Med Chem, 2013).
Values after ≈ are worked out from the molar mass of the structure shown.

Assays:
THP-1 [1] = assay: Antiinflammatory activity in human THP1 cells assessed as inhibition of PMA-induced MCP-1 secretion preincubated for 1 hr prior PMA-challenge measured after 48 hrs by ELISA; format: functional, cell-based
In short: (§1)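 THP1 cells at 2 x 10^5 cells/mL were pretreated 1 h with 5, 10 and 20 µM compound, then stimulated with 10 ng/mL PMA for 48 h. Supernatant IL-1β or MCP-1 was measured by ELISA at 450 nm (corrected at 570 nm) and quantified from a standard curve. Percent inhibition was taken versus control and IC50 derived, reported as mean ± SD of three independent experiments.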

[2] = Antioxidant activity assessed as DPPH scavenging activity after 30 mins by UV-visible spectrophotometry; format: functional
In short: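 Methanolic compound solutions (5–180 µg/mL) mixed 1:1 by volume with 0.002% DPPH in methanol, shaken and kept in the dark 30 min. Absorbance read at 517 nm; % scavenging = (Acontrol − Asample)/Acontrol × 100. EC50 is the concentration scavenging 50% of radicals; mean of three experiments.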

THP-1 [3] = assay: Antiinflammatory activity in human THP1 cells assessed as inhibition of PMA-induced IL-1beta secretion preincubated for 1 hr prior PMA-challenge measured after 48 hrs by ELISA; format: functional, cell-based; in short: as §1
[4] = Hemolysis of human erythrocytes after 30 mins by spectrophotometry; format: ADME, cell-based, Erythrocyte
In short: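 Citrated human blood centrifuged (3,000 g, 10 min), erythrocytes washed in PBS pH 7.4 and made up as a 1.25% suspension. Suspension incubated with H2O2 (2.5 mM) and compound (50–300 µg/mL) 30 min at 37 °C, stopped on ice, centrifuged, read at 540 nm. Inhibition = (AH2O2 − Asample)/(AH2O2 − Anormal) × 100.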

[5] = Antioxidant activity assessed as inhibition of lipid peroxidation activity after 15 mins by MDA assay; format: functional
In short: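 Egg yolk diluted 1:1 in PBS (0.1 M, pH 7.45) served as substrate. Compound (50–300 µg/mL) was added with FeSO4 (25 mM stock) and incubated 15 min at 37 °C. Reaction stopped with 20% TCA plus 0.8% thiobarbituric acid, then heated 15 min at 100 °C. MDA adduct read at 532 nm; % inhibition versus control, EC50 from triplicates.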

[6] = Antioxidant activity assessed as superoxide radical scavenging activity after 5 mins by spectrophotometry; format: functional
In short: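 Superoxide generated by PMS/NADH reducing NBT, in 16 mM Tris-HCl pH 8.0 with […], 50 µM NBT, 10 µM PMS and compound (5–180 µg/mL). After 5 min at room temperature, formazan read at 560 nm; % scavenging versus control, EC50 from triplicates.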

THP-1 [7] = assay: Antiinflammatory activity against PMA-stimulated human THP1 cells assessed as IL-1beta levels after 48 hrs by ELISA (reference value: 172 +/- 0.71 pg/ml); format: functional
THP-1 [8] = assay: Antiinflammatory activity against PMA-stimulated human THP1 cells assessed as MCP-1 levels after 48 hrs by ELISA (reference value: 3521.63 +/- 79.78 pg/ml); format: functional
[9] = Homo sapiens, Erythrocyte, 0.5 h, read-out: EC50

Compound | IC50 (THP-1 [1]) [µM] | EC50 [2] | IC50 (THP-1 [3]) [µM] | EC50 ([4]; erythrocyte) | EC50 [5] | EC50 [6] | EC50 [4, 9] [µg/mL] | Activity (THP-1 [7]) [pg/mL] | Activity (THP-1 [8]) [pg/mL]
O=C(CC1SC(=O)NC1=O)Nc1nc(-c2ccc(F)cc2)cs1 (stereo not given) | 17.6 | 52.69 µg/mL (≈ 150 µM) | > 50 | Not Active | Not Active | Not Active | – | – | –
O=C(CC1SC(=O)NC1=O)Nc1nc(-c2ccc(Br)cc2)cs1 (stereo not given) | 49.1 | 49.71 µg/mL (≈ 121 µM) | 33.1 | Not Active | Not Active | Not Active | – | – | –
O=C(CC1SC(=O)NC1=O)Nc1nc(-c2ccc(I)cc2)cs1 (stereo not given) | 31.7 | Not Active | > 50 | Not Active | – | – | – | – | –
O=C(CC1SC(=O)NC1=O)Nc1nc(-c2ccccc2Cl)cs1 (stereo not given) | 26.5 | Not Active | 18.2 | – | – | – | – | – | –
O=C(CC1SC(=O)NC1=O)Nc1nc(-c2cccc(Cl)c2)cs1 (stereo not given) | 34.2 | Not Active | 23.4 | – | – | – | – | – | –
Cc1ccccc1-c1csc(NC(=O)CC2SC(=O)NC2=O)n1 (stereo not given) | 18.8 | Not Active | 7.66 | – | – | – | – | – | –
Cc1cccc(-c2csc(NC(=O)CC3SC(=O)NC3=O)n2)c1 (stereo not given) | 18.9 | 90.16 µg/mL (≈ 260 µM) | 11.7 | Not Active | – | Not Active | – | – | –
O=C(CC1SC(=O)NC1=O)Nc1nc(-c2ccccc2F)cs1 (stereo not given) | 16.7 | 82.5 µg/mL (≈ 235 µM) | > 50 | Not Active | Not Active | Not Active | – | – | –
COc1ccccc1-c1csc(NC(=O)CC2SC(=O)NC2=O)n1 (stereo not given) | > 50 | 58.68 µg/mL (≈ 161 µM) | 7.23 | – | 131.79 µg/mL (≈ 363 µM) | 79.94 µg/mL (≈ 220 µM) | 96.6 (≈ 266 µM) | – | –
O=C(CC1SC(=O)NC1=O)Nc1nc2ccccc2s1 (stereo not given) | 20.8 | 52.18 µg/mL (≈ 170 µM) | > 50 | – | 149.7 µg/mL (≈ 487 µM) | 101.18 µg/mL (≈ 329 µM) | 107 (≈ 349 µM) | – | –
O=C(CC1SC(=O)NC1=O)Nc1nc2ccc([N+](=O)[O-])cc2s1 (stereo not given) | 20.3 | 39.76 µg/mL (≈ 113 µM) | 6.83 | Not Active | Not Active | Not Active | – | – | –
COc1ccc2nc(NC(=O)CC3SC(=O)NC3=O)sc2c1 (stereo not given) | 39.6 | 51.82 µg/mL (≈ 154 µM) | 7.03 | Not Active | Not Active | Not Active | – | – | –
CCOc1ccc2nc(NC(=O)CC3SC(=O)NC3=O)sc2c1 (stereo not given) | 63.1 | 62.9 µg/mL (≈ 179 µM) | > 50 | Not Active | Not Active | Not Active | – | – | –
O=C(CC1SC(=O)NC1=O)Nc1nc(-c2ccccc2)cs1 (stereo not given) | 30.4 | Not Active | 9.6 | – | – | – | – | – | –
O=C(CC1SC(=O)NC1=O)Nc1nc(-c2ccc(Cl)cc2)cs1 (stereo not given) | > 50 | Not Active | 16.3 | – | – | – | – | – | –
O=C1O[C@H]([C@@H](O)CO)C(O)=C1O [ASCORBIC ACID] | – | 40.28 µg/mL (≈ 229 µM) | – | – | 139.97 µg/mL (≈ 795 µM) | 21.01 µg/mL (≈ 119 µM) | 96.6 (≈ 549 µM) | – | –
O=c1cc(-c2ccc(O)c(O)c2)oc2cc(O)cc(O)c12 [LUTEOLIN] | – | 44.18 µg/mL (≈ 154 µM) | – | – | 149.7 µg/mL (≈ 523 µM) | 31.01 µg/mL (≈ 108 µM) | 107 (≈ 375 µM) | – | –
CCc1ccc(CCOc2ccc(CC3SC(=O)NC3=O)cc2)nc1 (stereo not given) [PIOGLITAZONE] | 18.8 | – | > 50 | – | – | – | – | 165 | 2588.33
CN1C(C(=O)Nc2ccccn2)=C(O)c2ccccc2S1(=O)=O [PIROXICAM] | – | – | 21.3 | – | – | – | – | – | –
